Converted amounts (≈) assume the structure as drawn.
What was measured:
Format in all cases: functional
[1] = system: Staphylococcus epidermidis; test: Antibacterial activity against methicillin-resistant Staphylococcus epidermidis after 48 hrs by agar dilution method
Method in brief: (§1)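 Agar dilution per NCCLS: 2-fold serial dilutions incorporated into hot Mueller-Hinton agar. Clinical isolates grown from blood slants, suspended in sterile 0.90% NaCl to about 10⁵–10⁶ cfu/mL, spotted onto plates. Incubation 36.5 °C, 48 h. MIC taken as the lowest concentration giving complete growth inhibition. Run in triplicate at pH 7.40.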

[2] = system: Streptococcus agalactiae; test: Antibacterial activity against Streptococcus agalactiae at 80 ug/ml after 24 hrs by Oxford cup assay; conditions: read-out: IZ
Method in brief: (§2)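 Oxford cup diffusion with clinical isolates. Inoculum made in 0.9% saline to a McFarland standard and spread evenly on nutrient agar. Compound solutions, prepared as for the agar dilution test, were added at the stated concentration to Oxford cups set equidistant on the agar surface. Inhibition zones were measured after 24 h at 37 °C.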

[3] = system: Streptococcus agalactiae; test: Antibacterial activity against Streptococcus agalactiae at 160 ug/ml after 24 hrs by Oxford cup assay; conditions: read-out: IZ; method in brief: as §2
[4] = system: Staphylococcus epidermidis; test: Antibacterial activity against methicillin-resistant Staphylococcus epidermidis at 320 ug/ml after 24 hrs by Oxford cup assay; conditions: read-out: IZ
Method in brief: (§3)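 Oxford cup diffusion: clinical isolate inoculum in 0.9% saline set by McFarland standard, spread evenly on nutrient agar. Cups placed equidistant on the surface and filled with compound solutions prepared as for the agar dilution test, at several concentrations. Inhibition zone measured after 24 h at 37 °C.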

[5] = system: Escherichia coli; test: Antibacterial activity against Escherichia coli at 160 ug/ml after 24 hrs by Oxford cup assay; conditions: read-out: IZ; method in brief: as §2
[6] = system: Escherichia coli; test: Antibacterial activity against Escherichia coli after 48 hrs by agar dilution method
Method in brief: (§4)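 Agar dilution per NCCLS on clinical isolates. 2-fold serial dilutions of compound (2 mL) mixed into 18 mL hot Mueller-Hinton agar. Inoculum from blood slants, adjusted to approx. 10⁵–10⁶ cfu/mL in sterile 0.90% NaCl, then spotted onto the plates. Incubated 36.5 °C, 48 h. MIC is the lowest concentration giving complete growth inhibition. Run in triplicate at pH 7.40.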

[7] = system: Streptococcus agalactiae; test: Antibacterial activity against Streptococcus agalactiae at 320 ug/ml after 24 hrs by Oxford cup assay; conditions: read-out: IZ; method in brief: as §2
[8] = system: Escherichia coli; test: Antibacterial activity against Escherichia coli at 320 ug/ml after 24 hrs by Oxford cup assay; conditions: read-out: IZ; method in brief: as §2
[9] = system: Staphylococcus aureus; test: Antibacterial activity against methicillin-resistant Staphylococcus aureus at 320 ug/ml after 24 hrs by Oxford cup assay; conditions: read-out: IZ; method in brief: as §3
[10] = system: Staphylococcus aureus; test: Antibacterial activity against methicillin-resistant Staphylococcus aureus at 160 ug/ml after 24 hrs by Oxford cup assay; conditions: read-out: IZ; method in brief: as §3
[11] = system: Escherichia coli; test: Antibacterial activity against Escherichia coli at 80 ug/ml after 24 hrs by Oxford cup assay; conditions: read-out: IZ; method in brief: as §2
[12] = system: Staphylococcus aureus; test: Antibacterial activity against methicillin-resistant Staphylococcus aureus at 80 ug/ml after 24 hrs by Oxford cup assay; conditions: read-out: IZ; method in brief: as §3
[13] = system: Staphylococcus epidermidis; test: Antibacterial activity against methicillin-resistant Staphylococcus epidermidis at 160 ug/ml after 24 hrs by Oxford cup assay; conditions: read-out: IZ; method in brief: as §3
[14] = system: Staphylococcus aureus; test: Antibacterial activity against methicillin-resistant Staphylococcus aureus after 48 hrs by agar dilution method; method in brief: as §1
[15] = system: Staphylococcus epidermidis; test: Antibacterial activity against methicillin-resistant Staphylococcus epidermidis at 80 ug/ml after 24 hrs by Oxford cup assay; conditions: read-out: IZ; method in brief: as §3
[16] = system: Streptococcus agalactiae; test: Antibacterial activity against Streptococcus agalactiae after 48 hrs by agar dilution method; method in brief: as §4

Compound | MIC [1] | zone of inhibition at 80 µg/mL [2] | zone of inhibition at 160 µg/mL [3] | zone of inhibition at 320 µg/mL [4] | zone of inhibition at 160 µg/mL [5] | MIC [6] | zone of inhibition at 320 µg/mL [7] | zone of inhibition at 320 µg/mL [8] | zone of inhibition at 320 µg/mL [9] | zone of inhibition at 160 µg/mL [10] | zone of inhibition at 80 µg/mL [11] | zone of inhibition at 80 µg/mL [12] | zone of inhibition at 160 µg/mL [13] | MIC [14] | zone of inhibition at 80 µg/mL [15] | MIC [16]
C=C[C@]1(C)C[C@@H](OC(=O)CSC(C)(C)CNC(=O)c2ccccc2N)[C@]2(C)[C@H](C)CC[C@]3(CCC(=O)[C@H]32)[C@@H](C)[C@@H]1O | 0.5 µg/mL (≈ 0.855 µM) | 12 mm | 11.8 mm | 17.4 mm | 13.7 mm | 2 µg/mL (≈ 3.42 µM) | 11.9 mm | 13.8 mm | 19.6 mm | 18.9 mm | 13.1 mm | 16.6 mm | 16 mm | 1 µg/mL (≈ 1.71 µM) | 15.3 mm | 0.5 µg/mL (≈ 0.855 µM)
C=C[C@]1(C)C[C@@H](OC(=O)CSC(C)(C)CNC(=O)c2cccc(N)c2)[C@]2(C)[C@H](C)CC[C@]3(CCC(=O)[C@H]32)[C@@H](C)[C@@H]1O | 1 µg/mL (≈ 1.71 µM) | 8.86 mm | 9.8 mm | 11.2 mm | 12.5 mm | 8 µg/mL (≈ 13.7 µM) | 9.66 mm | 10.7 mm | 10.2 mm | 10.8 mm | 9.94 mm | 9.56 mm | 9.72 mm | 2 µg/mL (≈ 3.42 µM) | 9.63 mm | 0.5 µg/mL (≈ 0.855 µM)
C=C[C@]1(C)C[C@@H](OC(=O)CSC(C)(C)CNC(=O)c2ccc(N)cc2)[C@]2(C)[C@H](C)CC[C@]3(CCC(=O)[C@H]32)[C@@H](C)[C@@H]1O | 0.5 µg/mL (≈ 0.855 µM) | 10.9 mm | 11.6 mm | 17.9 mm | 17.8 mm | 2 µg/mL (≈ 3.42 µM) | 11.4 mm | 18.8 mm | 22.2 mm | 21.6 mm | 18.1 mm | 20.6 mm | 18.1 mm | 0.25 µg/mL (≈ 0.427 µM) | 17.3 mm | 0.5 µg/mL (≈ 0.855 µM)
C=C[C@]1(C)C[C@@H](OC(=O)CSC(C)(C)CNC(=O)[C@H](N)c2ccccc2)[C@]2(C)[C@H](C)CC[C@]3(CCC(=O)[C@H]32)[C@@H](C)[C@@H]1O | 16 µg/mL (≈ 26.7 µM) | 10.1 mm | 10.6 mm | 10.8 mm | 11.3 mm | 8 µg/mL (≈ 13.4 µM) | 11 mm | 10.8 mm | 10.2 mm | 9.98 mm | 9.2 mm | 9.41 mm | 10 mm | 2 µg/mL (≈ 3.34 µM) | 10.9 mm | 16 µg/mL (≈ 26.7 µM)
C=C[C@]1(C)C[C@@H](OC(=O)CSC(C)(C)CNC(=O)[C@@H](N)c2ccccc2)[C@]2(C)[C@H](C)CC[C@]3(CCC(=O)[C@H]32)[C@@H](C)[C@@H]1O | 4 µg/mL (≈ 6.68 µM) | 10.7 mm | 10.4 mm | 11.2 mm | 9.89 mm | 4 µg/mL (≈ 6.68 µM) | 11.2 mm | 10.7 mm | 10.3 mm | 10.1 mm | 10 mm | 9.82 mm | 10.6 mm | 0.25 µg/mL (≈ 0.417 µM) | 10.3 mm | 8 µg/mL (≈ 13.4 µM)
C=C[C@]1(C)C[C@@H](OC(=O)CSC(C)(C)CNC(=O)c2cc3ccccc3[nH]2)[C@]2(C)[C@H](C)CC[C@]3(CCC(=O)[C@H]32)[C@@H](C)[C@@H]1O | 16 µg/mL (≈ 26.3 µM) | 9.31 mm | 9.62 mm | 9 mm | 9.52 mm | 16 µg/mL (≈ 26.3 µM) | 9.25 mm | 10.8 mm | 8.52 mm | 8.77 mm | 8.87 mm | 9.05 mm | 8.84 mm | 2 µg/mL (≈ 3.28 µM) | 10.3 mm | 8 µg/mL (≈ 13.1 µM)
C=C[C@]1(C)C[C@@H](OC(=O)CSC(C)(C)CNC(=O)OCC(C)C)[C@]2(C)[C@H](C)CC[C@]3(CCC(=O)[C@H]32)[C@@H](C)[C@@H]1O | 8 µg/mL (≈ 14.1 µM) | 9.85 mm | 9.01 mm | 11.1 mm | 9.55 mm | 16 µg/mL (≈ 28.3 µM) | 10.2 mm | 10.3 mm | 10.9 mm | 9.56 mm | 9.91 mm | 9.64 mm | 11 mm | 2 µg/mL (≈ 3.53 µM) | 10.6 mm | 4 µg/mL (≈ 7.07 µM)
C=C[C@]1(C)C[C@@H](OC(=O)CSC(C)(C)CNC(=O)OCc2ccccc2)[C@]2(C)[C@H](C)CC[C@]3(CCC(=O)[C@H]32)[C@@H](C)[C@@H]1O | 32 µg/mL (≈ 53.3 µM) | 10.7 mm | 10.6 mm | 11 mm | 15.3 mm | 32 µg/mL (≈ 53.3 µM) | 11.5 mm | 14.7 mm | 12.7 mm | 11.5 mm | 11.7 mm | 10.4 mm | 10.2 mm | 4 µg/mL (≈ 6.67 µM) | 11 mm | 16 µg/mL (≈ 26.7 µM)

From ChEMBL document CHEMBL2375359, “Synthesis and antibacterial evaluation of novel pleuromutilin derivatives” (2013)
